Test results from article PMC2921666 (Genes & cancer, 2010).
pIC50: −log10 of the molar value.

Legend:
SET2 cells = test: Growth inhibition, SET-2 cells; assay type: cell-based, human; details: SET2 cells (hemizygous V617F), 72 hours
Method in brief: (§1)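 Cells grown 72 h with varying concentrations of test compound. Media: Ba/F3:JAK2V617F in RPMI 1640 with 10% FBS plus 1% WEHI-3B conditioned medium (IL-3 source); 32D:p210T315I in IMDM with 10% FBS; K562 in RPMI 1640 with 10% FBS; HEL and SET-2 in RPMI 1640 with 20% and 10% heat-inactivated FBS. Viability by Trypan blue exclusion; GI50 from percent viable cells plotted against drug concentration.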

Ba/F3:JAK2V617F cells = test: Growth inhibition, Ba/F3:JAK2V617F cells; assay type: cell-based, mouse; details: 72 hours
Method in brief: as §1

[1] = molecular target: recombinant V617F mutant JAK2 (aa 532-1132) (Homo sapiens, UniProt O60674, V617F); test: Radiometric kinase assay, recombinant V617F mutant JAK2; assay type: biochemical; details: read-out: IC50, kinase activity of mutant JAK2 (V617F); JAK2-V617F aa 532-1132, GST-Abltide substrate, 20 μM ATP
HEL cells = test: Growth inhibition, HEL cells; assay type: cell-based, human; details: 72 hours
Method in brief: as §1

[2] = system: JAK2 phosphorylation in Ba/F3:JAK2V617F cells; test: JAK2 phosphorylation in IL-3-stimulated Ba/F3:JAK2V617F cells; assay type: cell-based, mouse; details: 2 hours, with recombinant IL-3
Method in brief: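 Mid-log-phase Ba/F3:JAK2V617F cells were treated 2 h with the test compound at the indicated concentrations, including 1 h with 5 ng/mL recombinant mouse IL-3. Washed cells were lysed in detergent buffer. 50 µg of clarified lysate was run on SDS-PAGE and immunoblotted with anti-phospho-JAK2 (Tyr1007/1008). Blots were stripped and reprobed for total JAK2.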

K562 cells = test: Growth inhibition, K562 cells; assay type: cell-based; details: Homo sapiens, K562, 72 h
Method in brief: as §1

[3] = system: STAT-5 phosphorylation in 32D:p210T315I cells; test: STAT-5 phosphorylation in 32D:p210T315I cells; assay type: cell-based, murine; details: 2 hours
Method in brief: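 Exponentially growing 32D:p210T315I cells, kept in IMDM with 10% FBS, were given the test compound at the indicated concentrations for 2 h. They were then PBS-washed and lysed in detergent buffer. 50 µg of clarified lysate underwent SDS-PAGE and Western blotting for phospho-STAT-5.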

32D:p210T315I cells = test: Growth inhibition, 32D:p210T315I cells; assay type: cell-based, murine; details: Mus musculus, 72 h
Method in brief: as §1

Sequence of recombinant V617F mutant JAK2 (aa 532-1132) (O60674 532-1132 V617F): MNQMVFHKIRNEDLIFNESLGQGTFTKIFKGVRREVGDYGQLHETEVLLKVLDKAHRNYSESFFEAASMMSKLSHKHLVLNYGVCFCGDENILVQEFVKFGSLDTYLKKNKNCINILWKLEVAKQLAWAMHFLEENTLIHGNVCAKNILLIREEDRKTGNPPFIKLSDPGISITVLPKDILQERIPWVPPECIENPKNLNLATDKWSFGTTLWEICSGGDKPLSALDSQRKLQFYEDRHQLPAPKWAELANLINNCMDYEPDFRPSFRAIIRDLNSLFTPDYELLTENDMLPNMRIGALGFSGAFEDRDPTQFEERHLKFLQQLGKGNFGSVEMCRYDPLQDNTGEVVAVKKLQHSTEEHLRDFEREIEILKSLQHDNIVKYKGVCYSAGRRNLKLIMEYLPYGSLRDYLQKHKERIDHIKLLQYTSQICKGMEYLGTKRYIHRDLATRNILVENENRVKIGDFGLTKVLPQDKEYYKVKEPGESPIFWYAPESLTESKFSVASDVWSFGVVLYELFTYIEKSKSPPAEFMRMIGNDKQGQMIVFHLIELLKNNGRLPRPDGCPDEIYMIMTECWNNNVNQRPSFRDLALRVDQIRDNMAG

`N#C/C(=C/c1ccc(O)c(O)c1)C(=O)NCc1ccccc1` [AG490] was tested, and the GI50 (SET2 cells) was over 20 µM, the GI50 (Ba/F3:JAK2V617F cells) was 1 µM and the pIC50 [1] was 4.48. The GI50 (HEL cells) was over 20 µM and the “inhibition of JAK2 phosphorylation in cells” value [2] was “did not inhibit JAK2 phosphorylation”.

In the case of `Cc1ccc(NC(=O)c2ccc(CN3CCN(C)CC3)cc2)cc1Nc1nccc(-c2cccnc2)n1` [imatinib], the GI50 (K562 cells) was 0.1 to 0.2 µM, the “inhibition of STAT-5 phosphorylation” value [3] was “failed to do so” and the GI50 (32D:p210T315I cells) was 20 to 30 µM.
